According to ChEMBL document CHEMBL5038590, “Discovery of G Protein-Biased Ligands against 5-HT7R” (J Med Chem, 2021):

Key:
[1] = target: T1, 5-hydroxytryptamine receptor 1A (Homo sapiens, UniProt P08908); experiment: Binding affinity to 5-HT1AR (unknown origin)
T1 sequence (P08908 whole entry): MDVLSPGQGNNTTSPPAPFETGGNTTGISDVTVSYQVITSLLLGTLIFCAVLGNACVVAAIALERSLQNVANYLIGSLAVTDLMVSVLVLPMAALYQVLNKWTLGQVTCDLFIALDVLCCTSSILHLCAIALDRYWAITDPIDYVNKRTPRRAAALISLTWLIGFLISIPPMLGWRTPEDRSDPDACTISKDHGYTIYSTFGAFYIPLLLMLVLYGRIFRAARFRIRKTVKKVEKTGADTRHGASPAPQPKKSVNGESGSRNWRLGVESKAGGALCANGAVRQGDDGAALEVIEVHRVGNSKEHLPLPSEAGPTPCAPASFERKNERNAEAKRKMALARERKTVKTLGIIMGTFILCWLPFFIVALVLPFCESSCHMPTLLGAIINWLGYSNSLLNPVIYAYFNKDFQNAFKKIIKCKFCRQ
Procedure, shortened: (§1)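 Run by the NIMH Psychoactive Drug Screening Program as competition radioligand binding on crude membranes of cells expressing the recombinant receptor. Eleven dilutions (0.05 nM–50 μM, prepared at 5× assay concentration) were made in 50 mM Tris-HCl, 10 mM MgCl₂, 1 mM EDTA, pH 7.4. Incubation was 1.5 h at rt in the dark, followed by GF/B filtration (0.3% PEI) and scintillation counting. IC₅₀ was converted to Ki; at least triplicate.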

[2] = target: 5-hydroxytryptamine receptor 1B (Homo sapiens, UniProt P28222); experiment: Binding affinity to 5-HT1BR (unknown origin); procedure, shortened: as §1
Sequence of 5-hydroxytryptamine receptor 1B (P28222 whole entry): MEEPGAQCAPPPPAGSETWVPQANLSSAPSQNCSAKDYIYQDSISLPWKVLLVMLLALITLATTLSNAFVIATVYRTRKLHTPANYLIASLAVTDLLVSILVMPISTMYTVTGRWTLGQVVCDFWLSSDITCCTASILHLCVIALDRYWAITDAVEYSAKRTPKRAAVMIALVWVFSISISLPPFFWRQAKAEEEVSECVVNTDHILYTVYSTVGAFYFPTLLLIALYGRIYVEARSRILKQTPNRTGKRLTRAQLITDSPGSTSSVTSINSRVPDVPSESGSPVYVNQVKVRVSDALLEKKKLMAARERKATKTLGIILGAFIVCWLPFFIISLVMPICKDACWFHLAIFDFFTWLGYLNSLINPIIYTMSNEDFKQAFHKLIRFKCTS

[3] = target: 5-hydroxytryptamine receptor 1D (Homo sapiens, UniProt P28221); experiment: Binding affinity to 5-HT1DR (unknown origin); procedure, shortened: as §1
Sequence of 5-hydroxytryptamine receptor 1D (P28221 whole entry): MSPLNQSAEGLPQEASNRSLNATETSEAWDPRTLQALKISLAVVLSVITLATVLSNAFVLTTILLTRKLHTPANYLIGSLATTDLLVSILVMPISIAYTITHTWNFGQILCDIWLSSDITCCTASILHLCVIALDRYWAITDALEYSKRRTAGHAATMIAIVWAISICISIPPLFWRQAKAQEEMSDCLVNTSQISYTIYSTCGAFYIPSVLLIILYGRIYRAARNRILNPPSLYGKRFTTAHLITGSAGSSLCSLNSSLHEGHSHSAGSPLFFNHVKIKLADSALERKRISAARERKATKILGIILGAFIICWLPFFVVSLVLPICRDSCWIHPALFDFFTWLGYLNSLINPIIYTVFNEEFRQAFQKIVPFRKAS

[4] = target: 5-hydroxytryptamine receptor 1E (Homo sapiens, UniProt P28566); experiment: Binding affinity to 5-HT1ER (unknown origin); procedure, shortened: as §1
Sequence of 5-hydroxytryptamine receptor 1E (P28566 whole entry): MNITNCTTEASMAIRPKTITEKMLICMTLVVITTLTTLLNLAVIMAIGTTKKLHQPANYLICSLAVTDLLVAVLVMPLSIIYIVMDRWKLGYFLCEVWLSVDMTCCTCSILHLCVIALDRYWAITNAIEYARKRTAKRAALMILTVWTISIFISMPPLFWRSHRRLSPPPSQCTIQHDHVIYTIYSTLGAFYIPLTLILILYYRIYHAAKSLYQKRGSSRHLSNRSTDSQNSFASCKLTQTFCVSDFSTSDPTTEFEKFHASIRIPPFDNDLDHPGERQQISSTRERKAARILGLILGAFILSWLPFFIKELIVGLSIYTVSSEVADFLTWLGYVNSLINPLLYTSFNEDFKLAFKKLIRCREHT

[5] = target: 5-hydroxytryptamine receptor 2A (Homo sapiens, UniProt P28223); experiment: Binding affinity to 5-HT2AR (unknown origin); procedure, shortened: as §1
Sequence of 5-hydroxytryptamine receptor 2A (P28223 whole entry): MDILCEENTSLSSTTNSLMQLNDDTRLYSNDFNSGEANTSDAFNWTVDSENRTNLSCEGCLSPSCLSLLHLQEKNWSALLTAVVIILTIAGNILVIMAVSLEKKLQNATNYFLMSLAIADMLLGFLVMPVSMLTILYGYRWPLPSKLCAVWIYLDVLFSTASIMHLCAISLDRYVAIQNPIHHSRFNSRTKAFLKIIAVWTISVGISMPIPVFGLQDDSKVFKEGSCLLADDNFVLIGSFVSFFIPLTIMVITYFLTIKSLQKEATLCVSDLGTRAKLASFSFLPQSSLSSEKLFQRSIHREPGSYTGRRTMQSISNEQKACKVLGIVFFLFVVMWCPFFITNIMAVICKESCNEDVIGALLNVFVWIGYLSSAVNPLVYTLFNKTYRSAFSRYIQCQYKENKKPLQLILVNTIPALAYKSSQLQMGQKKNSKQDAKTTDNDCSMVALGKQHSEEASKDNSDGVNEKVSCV

[6] = target: 5-hydroxytryptamine receptor 2B (Homo sapiens, UniProt P41595); experiment: Binding affinity to 5-HT2BR (unknown origin); procedure, shortened: as §1
Sequence of 5-hydroxytryptamine receptor 2B (P41595 whole entry): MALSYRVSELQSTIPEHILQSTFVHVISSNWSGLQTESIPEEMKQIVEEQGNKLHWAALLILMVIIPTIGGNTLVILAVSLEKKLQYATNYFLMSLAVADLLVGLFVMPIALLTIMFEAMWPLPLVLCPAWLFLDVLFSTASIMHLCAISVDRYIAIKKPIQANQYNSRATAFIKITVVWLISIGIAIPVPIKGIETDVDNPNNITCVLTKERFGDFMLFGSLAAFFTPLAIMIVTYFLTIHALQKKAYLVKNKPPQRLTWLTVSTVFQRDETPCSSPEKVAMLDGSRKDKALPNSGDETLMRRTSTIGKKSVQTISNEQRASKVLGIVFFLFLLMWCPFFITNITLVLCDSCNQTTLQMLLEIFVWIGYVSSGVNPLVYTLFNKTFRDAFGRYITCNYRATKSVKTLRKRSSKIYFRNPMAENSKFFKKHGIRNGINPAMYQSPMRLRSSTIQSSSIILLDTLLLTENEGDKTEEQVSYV

[7] = target: T2, 5-hydroxytryptamine receptor 2C (Homo sapiens, UniProt P28335); experiment: Binding affinity to 5-HT2CR (unknown origin); procedure, shortened: as §1
T2 sequence (P28335 whole entry): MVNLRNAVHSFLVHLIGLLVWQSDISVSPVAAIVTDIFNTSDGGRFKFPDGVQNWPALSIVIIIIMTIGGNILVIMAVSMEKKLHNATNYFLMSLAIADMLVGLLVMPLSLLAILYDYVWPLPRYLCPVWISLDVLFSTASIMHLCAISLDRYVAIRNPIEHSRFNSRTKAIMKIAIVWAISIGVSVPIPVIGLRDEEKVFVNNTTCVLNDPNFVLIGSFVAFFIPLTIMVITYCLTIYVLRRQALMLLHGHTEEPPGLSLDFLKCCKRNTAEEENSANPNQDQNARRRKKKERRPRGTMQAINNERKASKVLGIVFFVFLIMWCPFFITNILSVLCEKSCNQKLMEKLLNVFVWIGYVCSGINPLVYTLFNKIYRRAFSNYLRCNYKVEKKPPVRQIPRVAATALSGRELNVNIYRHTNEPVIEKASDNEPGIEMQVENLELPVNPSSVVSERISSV

[8] = target: T3, 5-hydroxytryptamine receptor 3A (Homo sapiens, UniProt P46098); experiment: Binding affinity to 5-HT3R (unknown origin); procedure, shortened: as §1
T3 sequence (P46098 whole entry): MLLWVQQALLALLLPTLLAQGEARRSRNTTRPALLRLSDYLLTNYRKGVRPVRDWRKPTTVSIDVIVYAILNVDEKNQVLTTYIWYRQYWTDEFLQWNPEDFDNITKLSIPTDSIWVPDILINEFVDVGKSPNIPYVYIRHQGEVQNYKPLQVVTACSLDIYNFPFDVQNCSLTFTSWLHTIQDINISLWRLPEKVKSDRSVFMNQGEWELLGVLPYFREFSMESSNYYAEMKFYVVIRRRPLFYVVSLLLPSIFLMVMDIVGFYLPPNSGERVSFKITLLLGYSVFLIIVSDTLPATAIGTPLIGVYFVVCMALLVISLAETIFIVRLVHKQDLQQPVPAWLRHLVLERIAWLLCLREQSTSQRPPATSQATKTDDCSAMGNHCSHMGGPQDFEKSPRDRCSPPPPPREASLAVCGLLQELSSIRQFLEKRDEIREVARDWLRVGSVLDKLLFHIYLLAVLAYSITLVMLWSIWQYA

[9] = target: 5-hydroxytryptamine receptor 5A (Homo sapiens, UniProt P47898); experiment: Binding affinity to 5-HT5AR (unknown origin); procedure, shortened: as §1
Sequence of 5-hydroxytryptamine receptor 5A (P47898 whole entry): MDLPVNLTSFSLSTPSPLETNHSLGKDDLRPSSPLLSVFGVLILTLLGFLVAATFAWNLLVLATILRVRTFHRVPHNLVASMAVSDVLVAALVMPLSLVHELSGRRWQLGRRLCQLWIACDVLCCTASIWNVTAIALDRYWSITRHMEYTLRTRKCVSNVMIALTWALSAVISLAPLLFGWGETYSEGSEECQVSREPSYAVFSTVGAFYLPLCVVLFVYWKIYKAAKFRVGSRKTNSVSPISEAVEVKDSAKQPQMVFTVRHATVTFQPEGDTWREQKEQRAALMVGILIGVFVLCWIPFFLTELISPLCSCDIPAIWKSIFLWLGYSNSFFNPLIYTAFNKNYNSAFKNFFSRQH

[10] = target: 5-hydroxytryptamine receptor 6 (Homo sapiens, UniProt P50406); experiment: Binding affinity to 5-HT6R (unknown origin); procedure, shortened: as §1
Sequence of 5-hydroxytryptamine receptor 6 (P50406 whole entry): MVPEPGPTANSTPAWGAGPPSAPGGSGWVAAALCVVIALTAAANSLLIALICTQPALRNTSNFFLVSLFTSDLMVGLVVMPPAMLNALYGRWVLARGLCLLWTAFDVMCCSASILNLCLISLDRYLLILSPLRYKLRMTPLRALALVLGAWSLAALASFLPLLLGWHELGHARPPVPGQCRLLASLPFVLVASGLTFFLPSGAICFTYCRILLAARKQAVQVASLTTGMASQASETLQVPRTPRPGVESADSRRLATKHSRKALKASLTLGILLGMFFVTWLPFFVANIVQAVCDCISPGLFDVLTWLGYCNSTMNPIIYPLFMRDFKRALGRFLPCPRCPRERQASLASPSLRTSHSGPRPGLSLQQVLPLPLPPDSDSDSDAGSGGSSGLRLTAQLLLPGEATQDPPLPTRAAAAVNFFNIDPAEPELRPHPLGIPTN

[11] = target: T4, 5-hydroxytryptamine receptor 7 (Homo sapiens, UniProt P34969); experiment: Displacement of [3H] D-lysergic acid diethylamide from 5-HT7R (unknown origin) transfected in HEK293 cells incubated for 1.5 hrs by microbeta scintillation counter analysis; format: cell-based
T4 sequence (P34969 whole entry, the tested form may be a part): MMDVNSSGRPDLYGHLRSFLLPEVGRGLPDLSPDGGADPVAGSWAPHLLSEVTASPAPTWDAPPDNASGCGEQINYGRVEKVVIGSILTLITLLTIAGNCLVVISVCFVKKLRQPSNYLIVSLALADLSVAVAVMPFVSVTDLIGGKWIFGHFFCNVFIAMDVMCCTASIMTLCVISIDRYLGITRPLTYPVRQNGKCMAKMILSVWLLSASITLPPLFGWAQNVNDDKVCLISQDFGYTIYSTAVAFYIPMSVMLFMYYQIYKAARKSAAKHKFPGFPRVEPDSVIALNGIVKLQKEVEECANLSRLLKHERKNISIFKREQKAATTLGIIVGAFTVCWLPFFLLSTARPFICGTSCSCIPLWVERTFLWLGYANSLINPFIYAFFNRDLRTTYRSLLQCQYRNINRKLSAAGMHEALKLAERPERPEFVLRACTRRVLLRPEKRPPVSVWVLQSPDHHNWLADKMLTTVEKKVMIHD

[12] = target: T4, 5-hydroxytryptamine receptor 7; experiment: Agonist activity at 5-HT7R (unknown origin) transfected in HEK293 cells expressing tTA-dependent luciferase reporter and beta arrestin 2-TEV fusion gene assessed as beta arrestin recruitment incubated for 22 hrs by Tango assay; format: functional, cell-based
[13] = target: T4, 5-hydroxytryptamine receptor 7

CCCNCc1ccc(Cl)c(-c2ccccc2OC)c1
Ki [1]: 420 nM | Ki [2]: 640 nM | Ki [3]: 220 nM | Ki [4]: > 10000 nM | Ki [5]: 670 nM | Ki [6]: 12 nM | Ki [7]: 200 nM | Ki [8]: > 10000 nM | Ki [9]: 120 nM | Ki [10]: 3500 nM

CCCN(CCC)Cc1ccc(Cl)c(-c2ccccc2OC)c1
Ki ([11]; read-out: Ki): > 10000 nM | EC50 ([12]; hek293): Not Active | Ki [1]: 400 nM | Ki [2]: > 10000 nM | Ki [3]: > 10000 nM | Ki [4]: > 10000 nM | Ki [5]: > 10000 nM | Ki [6]: 80 nM | Ki [7]: 2600 nM | Ki [8]: > 10000 nM | Ki [9]: > 10000 nM | Ki [10]: > 10000 nM

COc1ccccc1-c1cc(C2CCN(C)C2)ccc1Cl (stereo not drawn)
Ki [1]: 200 nM | Ki [2]: 12 nM | Ki [3]: 19 nM | Ki [4]: 4100 nM | Ki [5]: 1200 nM | Ki [6]: 170 nM | Ki [7]: 920 nM | Ki [8]: 420 nM | Ki [9]: 1000 nM | Ki [10]: > 10000 nM

CCN(CC)CCc1ccc(Cl)c(-c2ccccc2OC)c1
Ki ([11]; read-out: Ki): 25 nM | EC50 ([12]; hek293): Not Active | Ki [1]: 84 nM | Ki [2]: 160 nM | Ki [3]: 8.4 nM | Ki [4]: 6700 nM | Ki [5]: 680 nM | Ki [6]: 320 nM | Ki [7]: > 10000 nM | Ki [8]: > 10000 nM | Ki [9]: 2100 nM | Ki [10]: > 10000 nM | EC50 [13]: 1900 nM

CCCCNCCc1ccc(Cl)c(-c2ccccc2OC)c1.Cl
Ki ([11]; read-out: Ki): 64 nM | EC50 ([12]; hek293): Not Active | Ki [1]: 220 nM | Ki [2]: 280 nM | Ki [3]: 110 nM | Ki [4]: > 10000 nM | Ki [5]: 570 nM | Ki [6]: 130 nM | Ki [7]: > 10000 nM | Ki [8]: > 10000 nM | Ki [9]: 2400 nM | Ki [10]: > 10000 nM

CNCCc1ccc(Cl)c(-c2ccccc2OC)c1
Ki ([11]; read-out: Ki): 1.6 nM | EC50 ([12]; read-out: EC50): 71 nM | Ki [1]: 280 nM | Ki [2]: 84 nM | Ki [3]: 3.3 nM | Ki [4]: 180 nM | Ki [5]: 170 nM | Ki [6]: 69 nM | Ki [7]: > 10000 nM | Ki [8]: > 10000 nM | Ki [9]: 910 nM | Ki [10]: 740 nM | EC50 [13]: 73 nM

CCCNCCc1ccc(Cl)c(-c2ccccc2OC)c1.Cl
Ki ([11]; read-out: Ki): 8.7 nM | Ki ([11]; read-out: pKi (converted)): 8.51 nM | EC50 ([12]; hek293): Not Active | Ki [1]: 140 nM | Ki [2]: 250 nM | Ki [3]: 41 nM | Ki [4]: > 10000 nM | Ki [5]: 600 nM | Ki [6]: 170 nM | Ki [7]: > 10000 nM | Ki [8]: > 10000 nM | Ki [9]: 240 nM | Ki [10]: > 10000 nM | EC50 [13]: 1000 nM

CCCN(CCC)CCc1ccc(Cl)c(-c2ccccc2OC)c1
Ki ([11]; read-out: Ki): 20 nM | EC50 ([12]; hek293): Not Active | Ki [1]: 65 nM | Ki [2]: 160 nM | Ki [3]: 38 nM | Ki [4]: > 10000 nM | Ki [5]: 1200 nM | Ki [6]: 230 nM | Ki [7]: > 10000 nM | Ki [8]: > 10000 nM | Ki [9]: 2900 nM | Ki [10]: > 10000 nM | EC50 [13]: 1400 nM

CCCCNCc1ccc(Cl)c(-c2ccccc2OC)c1
Ki ([11]; read-out: Ki): 52 nM | EC50 ([12]; hek293): Not Active | Ki [2]: > 10000 nM | Ki [3]: 2000 nM | Ki [4]: > 10000 nM | Ki [5]: 280 nM | Ki [6]: 15 nM | Ki [7]: 310 nM | Ki [8]: > 10000 nM | Ki [9]: 360 nM | Ki [10]: 240 nM
